In publication PMC3929184 (Journal of controlled release : official journal of the …, 2013):

Assays:
furin protease = furin protease (Homo sapiens, UniProt P09958); assay: In vitro cleavage by furin protease; assay type: in vitro ADME; conditions: Figure S1
[1] = Glucose tolerance test after nasal administration in mice; assay type: in vivo, WT C57BL/6 mice; conditions: systemic uptake monitored functionally by glucose-tolerance test
How it was run: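 Male C57BL/6 mice (6-9 weeks; Nnt deletion), acclimatized 2 weeks, fasted 18 h, lightly isoflurane-anesthetized. 20 μL of test peptide or its glycolipid conjugate (various concentrations) or saline was dripped slowly into the nasal cavity. After 1 h, glucose 2 g/kg was injected (n = 2 each). Blood glucose was read by glucometer from ~5 μL tail-nick blood at set times, and AUC was calculated.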

Chain of furin protease (P09958 108-794): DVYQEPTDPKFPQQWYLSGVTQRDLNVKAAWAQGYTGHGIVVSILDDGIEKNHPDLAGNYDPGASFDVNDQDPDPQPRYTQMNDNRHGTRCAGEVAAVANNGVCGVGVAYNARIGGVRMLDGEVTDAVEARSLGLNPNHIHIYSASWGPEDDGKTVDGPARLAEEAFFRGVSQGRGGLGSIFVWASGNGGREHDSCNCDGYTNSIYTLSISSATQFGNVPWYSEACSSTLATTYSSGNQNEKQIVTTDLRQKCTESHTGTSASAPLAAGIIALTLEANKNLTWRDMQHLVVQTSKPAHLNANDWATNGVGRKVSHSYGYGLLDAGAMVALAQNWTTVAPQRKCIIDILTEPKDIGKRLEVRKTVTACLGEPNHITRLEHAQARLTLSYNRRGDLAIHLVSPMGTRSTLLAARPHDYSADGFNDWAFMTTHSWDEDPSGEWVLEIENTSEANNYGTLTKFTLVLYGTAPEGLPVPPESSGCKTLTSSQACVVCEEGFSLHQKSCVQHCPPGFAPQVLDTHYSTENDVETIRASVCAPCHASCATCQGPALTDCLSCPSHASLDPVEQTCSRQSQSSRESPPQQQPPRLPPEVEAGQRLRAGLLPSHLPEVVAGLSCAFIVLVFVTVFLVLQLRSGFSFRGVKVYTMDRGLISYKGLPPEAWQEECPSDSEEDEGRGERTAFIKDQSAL

## Glucagon-like peptide-1 [GLP-1*]
Furin protease
  Cleavage by the furin protease: resistant to cleavage
[1]
  Mucosal absorption after nasal application: evidence for absorption
